Measurements taken from ChEMBL document CHEMBL2177049, “Novel cytidine-based orotidine-5'-monophosphate decarboxylase inhibitors with an unusual twist” (J Med Chem, 2012).
Converted amounts (≈) assume the structure as drawn.

Tests used:
[1] = biological target: Orotidine 5'-phosphate decarboxylase (Methanobacterium thermoautotrophicum, UniProt O26232); test: Inhibition of Methanobacterium thermoautotrophicum ODCase by isothermal titration calorimetry; set-up: species or system Methanothermobacter thermautotrophicus
Procedure, shortened: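 Recombinant M. thermoautotrophicum enzyme, preincubated overnight at room temperature in 50 mM Tris, 40 mM NaCl, 20 mM DTT. Activity read by ITC at 55 °C in 50 mM Tris, 20 mM DTT, pH 7.5, with 20 nM enzyme and 40 μM substrate; inhibitor 0–100 μM. Substrate injection into enzyme–inhibitor mix started the reaction. Triplicates; competitive Ki from rate versus [S] and double-reciprocal plots.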

[2] = biological target: T1, Orotidine phosphate decarboxylase (Plasmodium falciparum, UniProt Q8T6J6); test: Inhibition of Plasmodium falciparum ODCase by isothermal titration calorimetry
T1 sequence (Q8T6J6 whole entry): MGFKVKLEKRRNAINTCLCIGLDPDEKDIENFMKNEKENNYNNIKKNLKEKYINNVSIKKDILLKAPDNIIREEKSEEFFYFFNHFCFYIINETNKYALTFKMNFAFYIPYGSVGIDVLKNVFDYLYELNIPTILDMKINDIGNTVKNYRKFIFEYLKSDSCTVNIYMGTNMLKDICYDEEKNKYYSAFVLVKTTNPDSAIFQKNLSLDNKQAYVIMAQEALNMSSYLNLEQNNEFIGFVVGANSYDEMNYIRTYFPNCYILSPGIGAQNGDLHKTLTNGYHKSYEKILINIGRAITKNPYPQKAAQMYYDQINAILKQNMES
Procedure, shortened: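 Recombinant P. falciparum enzyme, preincubated overnight at room temperature in 50 mM Tris, 40 mM NaCl, 20 mM DTT. ITC at 37 °C in 50 mM Tris, 20 mM DTT, pH 7.5, with 60 nM enzyme and 12 μM substrate. Substrate injection into enzyme–inhibitor mix started the reaction. Triplicate runs; competitive Ki derived from rate versus [S] and double-reciprocal plots.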

Plasmodium falciparum = test: Antimalarial activity against Plasmodium falciparum incubated for 48 hrs by fluorescence-based SYBR-green assay; assay type: functional, organism-based
Procedure, shortened: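 P. falciparum ItG line grown in human O erythrocytes in RPMI 1640 with 10% human serum and 50 μM hypoxanthine. Compound stock was 10 mg/mL in RPMI, filter-sterilized, then serially diluted up to 500 μg/mL with constant parasite numbers. Plates were held 48 h under 3% CO2/2% O2/95% N2 and read by SYBR Green/Triton X-100 fluorescence. Quadruplicates; IC50 by nonlinear regression of dose–response.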

[3] = biological target: T2, Uridine 5'-monophosphate synthase (Homo sapiens, UniProt P11172); test: Inhibition of human ODCase by isothermal titration calorimetry
T2 sequence (P11172 whole entry): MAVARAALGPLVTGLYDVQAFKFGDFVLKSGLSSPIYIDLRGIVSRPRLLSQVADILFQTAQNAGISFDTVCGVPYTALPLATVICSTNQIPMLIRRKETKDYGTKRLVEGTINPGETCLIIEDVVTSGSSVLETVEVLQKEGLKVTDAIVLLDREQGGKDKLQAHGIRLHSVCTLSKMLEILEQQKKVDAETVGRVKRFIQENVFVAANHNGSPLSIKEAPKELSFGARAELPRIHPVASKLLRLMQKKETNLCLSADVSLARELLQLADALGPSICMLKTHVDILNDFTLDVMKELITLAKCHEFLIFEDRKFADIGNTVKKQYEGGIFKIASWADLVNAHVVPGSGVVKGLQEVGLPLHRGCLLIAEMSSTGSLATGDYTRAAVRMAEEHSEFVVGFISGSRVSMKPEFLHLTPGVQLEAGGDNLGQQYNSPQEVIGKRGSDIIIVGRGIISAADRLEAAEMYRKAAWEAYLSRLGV
Procedure, shortened: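 Recombinant human enzyme, preincubated overnight at room temperature in 50 mM Tris, 40 mM NaCl, 20 mM DTT. Substrate injection into enzyme–inhibitor mix started the reaction. Triplicates; competitive Ki from rate versus [S] and double-reciprocal analysis.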

Orotidine 5'-phosphate decarboxylase, sequence (O26232 whole entry): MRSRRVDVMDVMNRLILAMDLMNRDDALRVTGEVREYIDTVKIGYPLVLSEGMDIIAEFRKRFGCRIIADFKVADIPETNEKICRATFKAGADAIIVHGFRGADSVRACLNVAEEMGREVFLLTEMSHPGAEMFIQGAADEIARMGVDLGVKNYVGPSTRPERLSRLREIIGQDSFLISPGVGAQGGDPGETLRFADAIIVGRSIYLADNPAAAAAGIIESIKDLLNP

| SMILES | Ki [1] [µM] | Ki [2] [µM] | IC50 (Plasmodium falciparum) [µg/mL] | Ki [3] [µM] |
| --- | --- | --- | --- | --- |
| Nc1ccn([C@@H]2O[C@H](CO)[C@@H](O)[C@H]2O)c(=O)[n+]1[O-] |  |  | 411 (≈ 1590 µM) |  |
| O=c1nc(NO)ccn1[C@@H]1O[C@H](CO)[C@@H](O)[C@H]1O [N-HYDROXYCYTIDINE] |  |  | 610 (≈ 2350 µM) |  |
| O=c1nc(NO)ccn1[C@@H]1O[C@H](COP(=O)(O)O)[C@@H](O)[C@H]1O |  | > 1000 |  |  |
| O=c1ccn([C@@H]2O[C@H](COP(=O)(O)O)[C@@H](O)[C@H]2O)c(=O)[nH]1 | 330 | 210 |  | 220 |

Continued, values first:

| Ki [1] [µM] | Ki [2] [µM] | IC50 (Plasmodium falciparum) [µg/mL] | Ki [3] [µM] | SMILES |
| --- | --- | --- | --- | --- |
| 11.1 | 22.1 |  |  | Nc1ccn([C@@H]2O[C@H](COP(=O)(O)O)[C@@H](O)[C@H]2O)c(=O)[n+]1[O-] |
| 1200 | > 10000 |  | 1400 | Nc1ccn([C@@H]2O[C@H](COP(=O)(O)O)[C@@H](O)[C@H]2O)c(=O)n1 |
